Measurements taken from paper PMC2232892 (The Journal of General Physiology, 2000).
Like-named read-outs stand apart in the source and are kept apart here.

Experiments:
[1] = target: T1, Shaker B, ShB Δ6-46 (Drosophila melanogaster, UniProt P08510, DEL6-46); format: cell-based; conditions: for Kd: read-out: apparent Kd for external TEA block
Method in brief: (§1)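 Oocytes were defolliculated for 60–90 min with 2 mg/ml collagenase in Ca-free OR-2, injected with channel RNA, and held at 18°C in ND-96 with penicillin/streptomycin. Inside-out or outside-out macropatches were recorded 1–5 d later at 20–22°C, filtered at 5 kHz. External solution (mM): 5 KCl, 135 NMDG-Cl, 2 CaCl2, 2 MgCl2, 10 HEPES, pH 7.2. Internal solution: 110 KCl, 25 KOH, 10 EGTA, 10 HEPES, pH 7.2.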

[2] = target: T2, T449Y Shaker channels (Drosophila melanogaster, UniProt P08510, DEL6-46/T449Y); format: cell-based
Method in brief: as §1

[3] = target: T1, Shaker B, ShB Δ6-46; conditions: wild-type Shaker channels; ref Heginbotham and MacKinnon 1992; Newland et al. 1992; cited from earlier work
[4] = target: T2, T449Y Shaker channels; conditions: ref Heginbotham and MacKinnon 1992; cited from earlier work
[5] = system: RBK1 (rKv1.1) channels; conditions: ref Newland et al. 1992; cited from earlier work

SMILES	interaction parameter Q (external TEA antagonism of internal TEA block) ([1]; K+ solutions, 0-100 mM external TEA, Ko = 17 mM, 0 mV)	interaction parameter Q (external vs internal TEA) ([1]; Rb+ solutions)	Kd ([1]; 20 mM internal K+ and 50 mM internal Na+)	Kd ([1]; 50 mM internal K+ (data not shown))	Kd ([1]; 115 mM internal Na+ (20 mM K+))	interaction parameter Q (external vs internal TEA) ([2]; K+ solutions)	current blocked by 2 mM internal TEA ([2]; absence of external TEA)	current blocked by 2 mM internal TEA ([2]; presence of 1 mM external TEA)	δ (electrical distance of external block) [3]	electrical distance of external block [4]	interaction parameter Q (external vs internal TEA) [5]	apparent zδ (voltage dependence of block, Woodhull equation) ([1]; 0.25 mM external gallamine, wild-type channels)	interaction parameter Q (external gallamine antagonism of internal TEA block) ([1]; K+ solutions, several external gallamine concentrations)	block by 0.25 mM external gallamine compared with wild-type channels ([2]; same concentration as on wild-type, reduced voltage sensitivity)
CC[N+](CC)(CC)CC [TEA, tetraethylammonium]	4.6	1	7.5 ± 0.85 mM	17.6 ± 2.7 mM	7.6 ± 1.2 mM	5.2	77 ± 0.4%	64 ± 7%	~0.15	0.04	5.3	–	–	–
CC[N+](CC)(CC)CCOc1cccc(OCC[N+](CC)(CC)CC)c1OCC[N+](CC)(CC)CC [gallamine, Gallamine triethiode]	–	–	–	–	–	–	–	–	–	–	–	0.28	2	considerably more effective
